Screening data from PubChem.
LMPTP inh = blocks human LMPTP phosphatase; 360,000 tested, 0.22% active; recombinant LMPTP-A, OMFP fluorogenic substrate, fluorescence intensity; P24666; inhibition, % at 20 µM;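 active means compounds that cut the enzyme signal by at least half of the control window in the single-dose screen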;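 further: plate controls were DMSO wells with enzyme plus substrate for no effect and substrate without enzyme for full effect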
Target sequence (P24666 whole entry, looked up): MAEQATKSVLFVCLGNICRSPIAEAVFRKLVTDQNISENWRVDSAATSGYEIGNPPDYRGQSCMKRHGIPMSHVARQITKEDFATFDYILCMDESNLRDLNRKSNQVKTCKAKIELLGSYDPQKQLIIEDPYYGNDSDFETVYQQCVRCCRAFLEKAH
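Test system: LMPTP-A phosphatase enzyme. Amount: LMPTP-A at 0.625 nM final in the reaction. Reagent: OMFP substrate, 400 µM final. Times: 50 min at room temperature. Signal: endpoint fluorescence intensity from OMFP dephosphorylation. Read-out basis: % inhibition. Benchmarks: no-enzyme and uninhibited controls.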
GRK2 inh = human GRK2 inhibition via aptamer displacement; AID 488847; 330,000 tested, 0.59% active; bead flow cytometry, FAM-aptamer displacement from GRK2; inhibition of aptamer binding, % at 10 µM; P25098;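 active means inhibition of aptamer binding above 40%, roughly 3 SD of noise, on plates passing a quality check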;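 further: median bead fluorescence of bound FAM aptamer so fluorescent compounds give negative values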
SUMO1 PPI mod = alters human SUMO1 binding to SIM partners. P63165. SUMO1 binding to a labelled peptide, TR-FRET, 1 h. inhibition, % at 20 µM. 360,000 tested, 0.33% active. AID 602429; in the data active means inhibition above about 37%
Target sequence (P63165 whole entry, looked up): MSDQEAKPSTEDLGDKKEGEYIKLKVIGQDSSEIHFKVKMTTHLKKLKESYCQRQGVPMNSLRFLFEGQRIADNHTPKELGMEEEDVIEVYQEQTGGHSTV
Scp1 inh = Scp-1 (human) phosphatase inhibition; Q9GZU7; Recombinant Scp1, phosphopeptide, malachite green phosphate absorbance; inhibition, % at 20 µM; 340,000 tested, 0.88% active; AID 493091;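 active means inhibition above about 50% at 20 µM, limit read from the data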;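 further: plate controls were DMSO wells with enzyme for no effect and wells lacking enzyme for full effect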
Target sequence (Q9GZU7 76-261 limits assumed): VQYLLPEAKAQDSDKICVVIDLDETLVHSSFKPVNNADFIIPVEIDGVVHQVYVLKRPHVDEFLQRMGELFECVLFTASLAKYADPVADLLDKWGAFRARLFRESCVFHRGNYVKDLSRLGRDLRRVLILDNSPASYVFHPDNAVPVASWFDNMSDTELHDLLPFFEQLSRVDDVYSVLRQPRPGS
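Test system: SCP-1 phosphatase catalytic domain, residues 76-261 | Compound dosing: One concentration, 20 µM, with 1.0% DMSO | Schedule: 45 min room-temperature reaction, 5 min colour, 30 min stabiliser | Detection: Absorbance at 630 nm | Read-out basis: % inhibition of SCP-1 phosphate liberation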
DNMT1 inh = blocks human DNA methyltransferase DNMT1; P26358; 360,000 tested, 0.83% active; inhibition (reported as % activation of signal), % at 10 µM; AID 588458; DNMT1 molecular beacon, Hinp1I cleavage, fluorescence; in the data active means inhibition above about 50%
STEP block = blocks human striatal-enriched tyrosine phosphatase. AID 588621. P54829. 360,000 tested, 0.25% active. recombinant STEP, OMFP fluorogenic substrate, fluorescence. inhibition, % at 20 µM;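 active means inhibition at 20 µM, scaled per plate between control wells, above about 37%, limit read from the data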;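 further: 0% = DMSO with enzyme and substrate and 100% = substrate only without enzyme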
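System: STEP (striatal-enriched tyrosine phosphatase) enzyme, cell-free; medium: Bis-Tris pH 6.0 buffer with DTT, detergent; dosing: 20 µM, 1% DMSO; times: reaction 20 min, ambient temperature; detection: fluorescence, 480/540 nm; read-out basis: normalized % inhibition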
GRK2 CP1 = human GRK2 inhibition confirmation, cherry pick 1; bead-bound GRK2, FAM-aptamer displacement, flow cytometry; shares compounds with GRK2 inh; 2,000 tested, 4% active; aptamer displacement, % at 10 µM;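 active means aptamer displacement above 40%, near three times the noise of non-fluorescent compounds, on plates passing quality checks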;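 further: negative values mostly reflect intrinsic compound fluorescence rather than true enhancement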
Aptamer quench 1 = fluorescent aptamer quenching in GRK2 counter-screen dose response | shares compounds with GRK2 inh | Fluorescent RNA aptamer beads, flow cytometry; active compounds read high | fluorescence change (kMESF span), kMESF (concentration not given with the values) | 110 tested, under 10 active | AID 504521;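 active means compounds whose bead fluorescence drops by more than 37 kMESF across the dose range, marking them as dye quenchers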
FAM quench CP1 = counter-screen for GRK2 aptamer inhibitors: fluorescent aptamer quenchers; shares compounds with GRK2 inh; Carboxyfluorescein RNA aptamer on beads, flow cytometry quenching; active compounds read low; fluorescence response (% of DMSO), % at 10 µM; 2,000 tested, under 10 active;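 active means compounds that quench the bead-bound fluorescent RNA probe, cutting fluorescence to under half of the solvent control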;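 further: counterscreen run without GRK2 so only probe quenching by compound is measured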
GRK2 CP2 = human GRK2 inhibition confirmation, cherry pick 2 | shares compounds with GRK2 inh | bead-bound GRK2, FAM-aptamer displacement, flow cytometry | inhibition of aptamer binding, % at 10 µM | 360 tested, under 10 active | AID 504782;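 active means inhibition of aptamer binding above 40%, about triple the noise seen with nonglowing compounds, on plates passing quality control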;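 further: negative values mostly come from compounds that fluoresce themselves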
FAM quench SP = counter-screen for GRK2 binding hits: quenchers of fluorescent RNA aptamer; shares compounds with GRK2 inh; carboxyfluorescein RNA aptamer beads, flow cytometry quenching; active compounds read low; fluorescence response vs DMSO, % at 10 µM; 360 tested, under 10 active; AID 588494;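 active means response vs DMSO under 50%, meaning signal dropped by over half, treated as fluorescence quencher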;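 further: labelled aptamer on streptavidin beads without GRK2 as a quench counter-screen; 100% = bead fluorescence of DMSO wells and lower means quenching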
FAM quench DR = quenches fluorescent RNA aptamer, GRK2 hit artifact; shares compounds with GRK2 inh; Bead-bound FAM RNA aptamer fluorescence quenching, flow cytometry; active compounds read low; fluorescence ratio to DMSO, % at 11.1 µM; 35 tested, under 10 active; AID 588496;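 active means compounds that dim the fluorescent label, raw bead signal shifting by over 33 units between lowest and highest dose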
* = called active by the depositor; / = no result shown. An excerpt weighted towards active compounds, which were near 2.1% of everything screened.

SMILES	LMPTP inh	GRK2 inh	SUMO1 PPI mod	Scp1 inh	DNMT1 inh	STEP block	GRK2 CP1	FAM quench CP1	others
O=C(Cc1cccs1)Nc1nc2c(ccc3ccccc32)s1	4	0	-2	-18	-12	0	/	/	GRK2 CP2=19;FAM quench SP=102
CSc1ccccc1NC(=O)N1CCCC(C(=O)c2ccc3c(c2)OCO3)C1 (stereo not given)	0	95*	-3	-12	1	-4	-1	96
CCN(CC)c1c(C)nc2ccc(C(=O)Nc3cc(-c4ccccc4)ccc3OC)cn12	9	/	-1	/	-21	2	/	/
COc1cccc(OC)c1C(=O)Nc1ccc(N2CCCC2)cc1	10	100*	0	0	14	0	3	93
O=C(C[n+]1ccc(-c2ccccc2)cc1)Nc1ccc([N+](=O)[O-])cc1	3	0	-38	-8	1	-2	/	/
O=C(Nc1ccccc1)[C@@H]1CC=C[C@@H]2CCN(C3CCCCC3)C(=O)[C@@H]21	-1	0	0	1	-1	2	/	/
CCNc1nc2c(cnn2C)c(=O)[nH]1	0	/	0	11	3	0	/	/
CCCc1nc2ccc(Cl)cn2c1Cc1ccc(C)cc1	1	/	-1	/	7	2	/	/
COc1cccc(NS(=O)(=O)c2c(C)n(C)c(=O)n(C)c2=O)c1	-2	84*	12	-1	2	-3	17	97
COc1ccc(C2CC(c3ccccc3)=NN2C(=O)CCCC(=O)O)cc1 (stereo not given)	-3	0	-3	-1	-4	-2	/	/
CC(=O)N1CCc2c(sc(NC(=O)C3CC3)c2-c2nc3ccccc3s2)C1	13	1	-1	-15	-12	3	/	/
CNC(=O)c1ccsc1NC(=O)CS(=O)(=O)c1ccccc1	0	1	5	0	-3	0	/	/	GRK2 CP2=11;FAM quench SP=100
CC(=O)Nc1ccc(N(C)C)cc1[N+](=O)[O-]	0	41*	-16	8	-2	0	79*	100	Aptamer quench 1=-1.5
O=C(COc1ccccc1F)Nc1ccccc1C(=O)NC1CC1	-1	0	1	-5	-6	0	/	/
CCOc1ccc(CCNC(=O)Nc2cccc(OC)c2)cc1OCC	-1	41*	0	-7	-2	2	/	/	GRK2 CP2=-8;FAM quench SP=98
Cc1ccc(CN2CCNC(=O)C2CC(=O)NCc2cc(C)n(C)n2)cc1 (stereo not given)	0	5	1	-7	-1	0	/	/
C=CCN1C(=O)/C(=C/c2ccc(-c3ccc(F)cc3)o2)SC1=S	7	43*	-13	-6	-6	-4	29	103
Clc1cc(Cl)c(OCCCCn2cncn2)c(Cl)c1	-2	1	-2	-4	0	-1	/	/
Cc1ccc(CNC(=O)C2CCCN(S(=O)(=O)c3c(C)noc3/C=C/N(C)C)C2)cc1 (stereo not given)	2	/	-5	-9	0	2	-2	102
CC1=C(/C=C/C(C)=C/C=C/C(C)=C/CO)C(C)(C)CCC1	0	86*	6	7	-18	-1	5	102
Cc1cccc(NC(=O)CCc2ccccc2)c1C	-3	85*	-1	5	-1	-4	-5	98
O=C1CC2(CCN(C(=O)COc3ccc(Cl)cc3)CC2)Oc2ccccc21	0	3	3	1	2	-1	/	/
CCN1CCC(N2CCN(c3ccccc3OC)CC2)CC1	-1	0	3	-4	-1	2	/	/
CNc1ccccc1	0	1	-5	-6	-2	3	/	/
Cc1cc(C)cc(NC(=O)COC(=O)c2ccc3c(c2)OCCO3)c1	0	100*	-11	-5	-3	-2	-3	102
SMILES	LMPTP inh	GRK2 inh	SUMO1 PPI mod	Scp1 inh	DNMT1 inh	STEP block	GRK2 CP1	FAM quench CP1	others
CC(C)CC1NC(=O)c2cccnc2-n2c1nc1ccccc1c2=O (stereo not given)	1	/	-4	/	0	0	/	/
CCNc1c(NS(=O)(=O)c2ccc(OC)c(Cl)c2)c(=O)oc2ccccc12	0	69*	-2	-3	1	-4	5	101
c1ccc(-c2cn3ccccc3n2)cc1	3	/	0	-4	3	-1	/	/
CCOc1ccccc1C(=O)N[C@H](C(=O)Nc1nc2c(s1)CCCC2)C(C)C	2	43*	1	-4	0	3	1	97
CCOc1cc(N2CCOCC2)c(OCC)cc1NC(=O)c1cc(S(=O)(=O)N2CCOCC2)ccc1F	0	5	1	-3	-1	-2	-2	96
Cn1cnnc1SCC(=O)Nc1ccccc1Oc1ccccc1	-1	50*	0	-12	-2	14	1	94
CC1(c2nnnn2Cc2ccccc2)CCC(=O)N1CCCn1ccnc1 (stereo not given)	0	/	1	/	/	/	/	/
O=C(CCN1C(=O)C2CC=CCC2C1=O)Nc1cccc(S(=O)(=O)N2CCCCC2)c1 (stereo not given)	0	1	3	-4	2	-4	-8	108
CCN(CCNC(=O)C1CCN(c2nnc(-n3cccc3)s2)CC1)c1ccccc1	1	2	3	-10	2	3	1	97
COc1ccccc1N1CCN(C(=O)NCc2cccc(C(F)(F)F)c2)CC1	1	2	-2	-15	3	-4	/	/
C=C(C)C(=O)Nc1cccc(C2=NOC3(C2)C[C@H](C(N)=O)N(C(=O)CC#N)C3)c1 (stereo not given in full)	/	67*	/	57*	/	/	16	102	Aptamer quench 1=6.5
